LMPTP inh – LMPTP (human) inhibition; 0.22% of 360,000 active; recombinant LMPTP-A, OMFP fluorogenic substrate, fluorescence intensity; P24666; inhibition, % at 20 µM;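 active = compounds that cut the enzyme signal by at least half of the control window in the single-dose screen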
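Assay system: LMPTP-A enzyme. Input: 0.625 nM LMPTP-A final. Probe or stimulus: 400 µM OMFP. Compound dosing: single 20 µM dose. Schedule: 50 min dark incubation at room temperature. Detection: fluorescence intensity of OMFP turnover product. Read-out: percent inhibition versus substrate-only and uninhibited controls. Benchmarks: no-enzyme low control, uninhibited high control.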
DNMT1 block – inhibitors of human DNMT1. P26358. DNMT1 molecular beacon, Hinp1I cleavage, fluorescence. 0.83% of 360,000 active. inhibition (reported as % activation of signal), % at 10 µM; in the data active = inhibition above about 50%
STEP block – blocks human striatal-enriched tyrosine phosphatase. P54829. recombinant STEP, OMFP fluorogenic substrate, fluorescence. inhibition, % at 20 µM. 0.25% of 360,000 active;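 active = inhibition at 20 µM, scaled per plate between control wells, above about 37%, limit read from the data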
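System: STEP phosphatase, cell-free reaction; Buffer or medium: Bis-Tris pH 6.0 buffer with DTT, detergent; Incubation: 20 min at room temperature, dark; Measured by: fluorescence, 480/540 nm.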
SUMO1-SIM PPI – modulators of human SUMO1-mediated protein-protein interactions; P63165; SUMO1 binding to a labelled peptide, TR-FRET, 1 h; inhibition, % at 20 µM; 0.33% of 360,000 active; AID 602429; in the data active = inhibition above about 37%
Scp1 inh – Scp-1 (human) phosphatase inhibition; inhibition, % at 20 µM; 0.88% of 340,000 active; Recombinant Scp1, phosphopeptide, malachite green phosphate absorbance; AID 493091; Q9GZU7;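 active = inhibition above about 50% at 20 µM, limit read from the data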
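Incubation: 45 min enzyme reaction at room temperature / System: truncated SCP-1 phosphatase (76-261aa) / Reagent: Phospho 17-mer peptide substrate / Buffer or medium: Acidic Tris acetate buffer with magnesium and detergent / Signal: absorbance at 630 nm / Doses: one concentration, 20 µM, with 1.0% DMSO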
DNMT1 interf DR – counter-screen for DNMT1 inhibitors: spectral interference, dose response; shares compounds with DNMT1 block; molecular beacon fluorescence; IC50, µM; 200 tested, under 10 active; call rule not given here
DNMT1 inh conf – DNMT1 inhibition confirmation, single concentration; AID 602385; 8% of 2,300 active; inhibition, % at 10 µM; DNMT1 molecular beacon HinP1I cleavage, fluorescence; shares compounds with DNMT1 block;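 active = average inhibition of at least 30% in the single-concentration confirmation test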
DNMT1 interf – counter-screen for DNMT1 inhibitors: spectral interference; 1% of 2,300 active; AID 602387; shares compounds with DNMT1 block; activation (fluorescence interference), % at 10 µM; DNMT1 molecular beacon spectral interference counterscreen, fluorescence 485/520;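 active = activation of at least 30% at 10 µM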;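 also: DNMT1 catalytic domain with a HinP1I cleavage step and a FAM/dabcyl DNA beacon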
Large screens that a line does not name were inactive (follow-up assays come after a bar, where shown). Shown are actives, neighbours in structure and some others; about 1.7% of the full set was active somewhere.

O=C(O)c1cccc(-n2cccc2/C=C2\NC(=O)N(Cc3ccc(F)cc3)C2=O)c1	DNMT1 block 107 | DNMT1 inh conf inactive | DNMT1 interf inactive
CCC(CO)N=CC1=C(O)CC(C)(C)CC1=O (stereo unspecified)	none
N=C1C(c2nc(-c3ccc(Br)cc3)cs2)=C(O)CN1NC(=O)c1ccc([N+](=O)[O-])cc1	DNMT1 block 56 | DNMT1 inh conf inactive | DNMT1 interf inactive
C=C(C)[C@@H]1CC[C@]2(C(=O)O)CC[C@]3(C)C(CCC4[C@@]5(C)CC[C@H](O)C(C)(C)C5CC[C@]43C)C12 (stereo partly specified)	DNMT1 block 60 | DNMT1 inh conf inactive | DNMT1 interf inactive
CCCCn1c(N)c(-c2nc3ccccc3o2)c2c([N+](=O)[O-])nn(CC)c(=O)c21	DNMT1 block 56 | DNMT1 inh conf inactive | DNMT1 interf inactive
COc1ccc(C2c3c(oc4ccccc4c3=O)C(=O)N2CCN2CCOCC2)cc1OC (stereo unspecified)	none
O=C(COC(=O)c1cc(-c2ccco2)nc2ccccc12)NCc1ccc2c(c1)OCO2	DNMT1 block 76.6 | DNMT1 inh conf inactive | DNMT1 interf inactive
CN1/C(=C\C(=O)c2cccc([N+](=O)[O-])c2)Sc2ccccc21	DNMT1 block 52 | DNMT1 inh conf inactive | DNMT1 interf inactive
CCCCc1c(C)nc2ccc(OC)cc2c1SCCC(=O)O	DNMT1 block 66 | DNMT1 inh conf inactive | DNMT1 interf inactive
C=CCn1c(SCC(=O)NC2CCCC2)nc2scc(-c3ccco3)c2c1=O	DNMT1 block 52 | DNMT1 inh conf inactive | DNMT1 interf inactive
O=C(NCC1CCCCC1)c1ccc2sc([C@H]3C[C@H](O)[C@@H](CO)O3)nc2c1	none (no result: Scp1 inh)
O=C1C(Cl)=C(N2CCCCCC2)C(=O)N1c1ccc(Cl)cc1	none
CCOC(=O)C1(C)CCCN1C(=O)c1c(F)cccc1F (stereo unspecified)	none (no result: Scp1 inh)
O=C(O)CC(CC(=O)N1CCN(C(=O)c2ccco2)CC1)c1ccccc1 (stereo unspecified)	none
O=C(COC(=O)c1ccccc1Oc1ccccc1)NCc1ccco1	DNMT1 block 55.3, Scp1 inh 69.9 | DNMT1 inh conf inactive | DNMT1 interf inactive
CC1CCc2sc(C(=O)NN=C3CCCC3)cc2C1 (stereo unspecified)	none (no result: Scp1 inh)
CC(C)CN(C(=O)COC(=O)c1cc2c(s1)CCC2)C1CCS(=O)(=O)C1 (stereo unspecified)	DNMT1 block 96, Scp1 inh 89 | DNMT1 inh conf inactive | DNMT1 interf inactive
Cc1cccc(-n2cnc(C(=O)N/N=C\c3ccc(Br)cc3)c2)n1	DNMT1 block 51.9 | DNMT1 inh conf inactive | DNMT1 interf inactive
N#Cc1ccccc1/C=N/Nc1nc(-c2ccccc2)c2cc(Br)ccc2n1	DNMT1 block 73 | DNMT1 inh conf inactive | DNMT1 interf inactive
O=C(O)c1ccc2c(c1)C(=O)/C(=C\c1ccco1)C2=O	DNMT1 block 79.8, Scp1 inh 54.2 | DNMT1 inh conf inactive | DNMT1 interf inactive
Cc1ccccc1NS(=O)(=O)c1ccc(C2CNC(=O)C2)cc1 (stereo unspecified)	none
COCCCNC(=O)C1CC(=O)N(Cc2ccc(OC)cc2)C1 (stereo unspecified)	none
CCOC(=O)c1ccc(S(=O)(=O)N2CCN(CC(O)COc3cccc(C(C)=O)c3)CC2)cc1 (stereo unspecified)	none
Cc1ccccc1Cn1ccc(NC(=O)c2cc3ncc(Br)cn3n2)n1	none
CCCn1c(SCC(=O)Nc2ccc3c(c2)OCCO3)n[nH]c1=O	none
Cc1cc(C)c(NC(=O)COc2cccnc2[N+](=O)[O-])c(C)c1	none
O=C1Nc2c(Cl)cc(Cl)cc2C1=O	DNMT1 block 60.1 | DNMT1 interf DR inactive | DNMT1 inh conf inactive | DNMT1 interf inactive
CC(C)Cn1c(N)c(C(=O)COC(=O)c2cc(-c3ccco3)nc3ccccc23)c(=O)n(C)c1=O	DNMT1 block 81.2 | DNMT1 inh conf inactive | DNMT1 interf inactive
